How the values were obtained:
YAP = YAP activation in BMDMs; format: cell-based, mice; conditions: E. coli 12 h, n = 4 per group
Procedure, shortened: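 Bone marrow cells from Fpn^flox/flox or Fpn^LysM/LysM mice were erythrocyte-lysed and grown in DMEM/10% FBS with 10 ng/mL GM-CSF. Nonadherent cells were replated after 24 h and cultured 7 days, with medium changed every 3 days. Cells were infected with E. coli (12 h) with DFO (100 μM, 12 h). Lysates were blotted for P-YAP and YAP (1:1000 each) with a β-actin control (1:5000); n = 4.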

Areg = Areg protein in BMDMs; format: cell-based, mice; conditions: n = 4 per group
Procedure, shortened: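 BMDMs: bone marrow cells from mouse hind legs, erythrocytes lysed, grown in DMEM with 10% FBS and 10 ng/mL GM-CSF at 37°C and 5% CO2. Non-adherent cells replated after 24 h and cultured 7 days, medium changed every 3 days. Cells were infected with E. coli and harvested at 12 h. Iron-loading agent 100 μM for 20 h or iron chelator 100 μM for 12 h. Lysis in RIPA, BCA protein assay, 20 or 40 μg on 12% SDS-PAGE, PVDF. Anti-Areg 1:1000 with β-actin loading control (1:5000), HRP secondaries 1:5000, ECL detection. Supernatant Areg by ELISA. n = 4 per group.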

[1] = cited from earlier work

## CC(=O)N(O)CCCCCNC(=O)CCC(=O)N(O)CCCCCNC(=O)CCC(=O)N(O)CCCCCN [DFO, desferrioxamine]
YAP; Fpn^LysM/LysM BMDMs, DFO 100 μM, 12 h
  YAP activity, Fpn^LysM/LysM BMDMs, DFO: decreased YAP activity
YAP; Fpn^flox/flox BMDMs, DFO 100 μM, 12 h
  YAP activity, Fpn^flox/flox BMDMs, DFO: decreased YAP activity
Areg; Fpn^LysM/LysM BMDMs, E. coli 12 h, DFO 100 μM, 12 h
  protein levels of Areg, Fpn^LysM/LysM BMDMs, DFO: decreased YAP activity and the protein levels of Areg
Areg; Fpn^flox/flox BMDMs, E. coli 12 h, DFO 100 μM, 12 h
  protein levels of Areg, Fpn^flox/flox BMDMs, DFO: decreased YAP activity and the protein levels of Areg

## CC[C@H](C)[C@@H]1NC(=O)[C@@H](NC(=O)[C@@H](NC(=O)[C@@H]2CCCN2C(=O)[C@H](Cc2ccccc2)NC(=O)[C@H](Cc2c[nH]cn2)NC(=O)[C@@H](NC(=O)[C@@H](N)CC(=O)O)[C@@H](C)O)[C@@H](C)CC)CSSC[C@@H](C(=O)N[C@@H](CCCCN)C(=O)N[C@H](C(=O)O)[C@@H](C)O)NC(=O)[C@@H]2CSSC[C@@H]3NC(=O)[C@@H]4CSSC[C@H](NC(=O)[C@H](Cc5ccccc5)NC1=O)C(=O)N[C@@H](CSSC[C@H](NC(=O)[C@H](CCCCN)NC(=O)[C@H](CO)NC(=O)[C@H](CCCNC(=N)N)NC(=O)[C@H](Cc1c[nH]cn1)NC3=O)C(=O)NCC(=O)N[C@@H](CCSC)C(=O)N2)C(=O)NCC(=O)N4 [Hepcidin]
[1]; by limiting extracellular iron availability
  prevention of bacterial dissemination: prevent bacterial dissemination by limiting extracellular iron availability
[1]
  pharmacokinetics: poor pharmacokinetics

## ferric ammonium citrate
YAP; Fpn^flox/flox BMDMs, FAC 100 μM, 20 h
  activation of YAP signaling, Fpn^flox/flox BMDMs, FAC: significantly facilitated the activation of YAP signaling
Areg; Fpn^flox/flox BMDMs, E. coli 12 h, FAC 100 μM, 20 h
  production and secretion of Areg, Fpn^flox/flox BMDMs, FAC: promoted the production and secretion of Areg

## verteporfin
Areg; BMDMs and supernatant, 12 h after E. coli infection
  protein levels of macrophage-derived Areg (YAP inhibition): dramatically downregulated the protein levels of macrophage-derived Areg
